# Measured values gathered from unrelated publications.
# Lines come from different studies, so protocols differ.
# Effect on: cell growth or viability
SMILES,cell line,technique,time,setting,IC50 [µM]
COc1cc(C(=O)c2nc(-c3cccc4ncccc34)c[nH]2)cc(OC)c1OC,PC-3,MTS,72 h,,> 1
CC(C)[C@H](NC(=O)[C@H](CCCCN)NC(=O)[C@H](Cc1c[nH]c2ccccc12)NC(=O)[C@H](Cc1c[nH]c2ccccc12)NC(=O)[C@H](CCCNC(=N)N)NC(=O)[C@H](Cc1c[nH]c2ccccc12)NC(=O)[C@H](CCCNC(=N)N)NC(=O)[C@@H](N)CCCNC(=N)N)C(=O)N[C@@H](Cc1c[nH]cn1)C(=O)N[C@@H](Cc1c[nH]c2ccccc12)C(=O)N[C@@H](Cc1c[nH]cn1)C(=O)N[C@@H](CCC(=O)O)C(=O)N[C@@H](Cc1c[nH]c2ccccc12)C(N)=O,A549,MTT,24 h,,> 500
COc1cc(C(=O)c2nc(-c3cccc4[nH]ccc34)c[nH]2)cc(OC)c1OC,PC-3,MTS,72 h,,~0.0013
CC(C)[C@H](NC(=O)[C@H](CCCCN)NC(=O)[C@H](Cc1c[nH]c2ccccc12)NC(=O)[C@H](Cc1c[nH]c2ccccc12)NC(=O)[C@H](CCCNC(=N)N)NC(=O)[C@H](Cc1c[nH]c2ccccc12)NC(=O)[C@H](Cc1c[nH]cn1)NC(=O)[C@@H](N)CCCNC(=N)N)C(=O)N[C@@H](Cc1c[nH]cn1)C(=O)N[C@@H](Cc1c[nH]c2ccccc12)C(=O)N[C@@H](CCCNC(=N)N)C(=O)N[C@@H](CCC(=O)O)C(=O)N[C@@H](Cc1c[nH]c2ccccc12)C(N)=O,A549,MTT,24 h,,> 500
COc1cc(C(=O)c2nc(-c3cccc4[nH]ccc34)cn2C)cc(OC)c1OC,PC-3,MTS,72 h,,0.17
N.N.[Cl][Pt][Cl],MEG-01,ATP luminescence,72 h,,5.17
N.N.[Cl][Pt][Cl],NIH3T3,,96 h,3D culture,33.8
COc1cc(C(=O)c2nc(-c3cccc4occc34)c[nH]2)cc(OC)c1OC,PC-3,MTS,72 h,,0.0614
CC[C@H](C)[C@H](NC(=O)[C@H](CCCNC(=N)N)NC(=O)[C@H](CCCNC(=N)N)NC(=O)[C@H](CCCCN)NC(=O)[C@H](CCCNC(=N)N)NC(=O)[C@H](CCCNC(=N)N)NC(=O)[C@H](CCCNC(=N)N)NC(=O)[C@H](CC(C)C)NC(=O)[C@H](CCCNC(=N)N)NC(=O)CNC(=O)[C@H](CCSC)NC(=O)[C@@H](N)CCSC)C(=O)N[C@@H](CCCCN)C(N)=O,A549,MTT,24 h,,> 500
CC(=N)S,NIH3T3,,96 h,,109
CC[C@H](C)[C@H](NC(=O)[C@H](CCCCN)NC(=O)[C@H](CCCNC(=N)N)NC(=O)[C@H](Cc1ccccc1)NC(=O)[C@H](CCCNC(=N)N)NC(=O)[C@H](CCCNC(=N)N)NC(=O)[C@H](CCCNC(=N)N)NC(=O)[C@H](Cc1ccccc1)NC(=O)[C@H](CCCCN)NC(=O)[C@H](CCCNC(=N)N)NC(=O)[C@H](CC(C)C)NC(=O)[C@@H](N)CCCNC(=N)N)C(=O)NCC(N)=O,A549,MTT,24 h,,> 500
S=P1(c2ccccc2)CCCCC1,PC-3,MTT,72 h,,> 100
O=[N+]([O-])c1ccc(NCCCCCCN=C=S)c2nonc12,PC-3,MTT,24 h,,1
CC(C)C[C@H](NC(=O)[C@H](CCCCN)NC(=O)[C@H](Cc1c[nH]c2ccccc12)NC(=O)[C@H](Cc1c[nH]c2ccccc12)NC(=O)[C@H](CCCNC(=N)N)NC(=O)[C@H](Cc1c[nH]c2ccccc12)NC(=O)[C@H](Cc1c[nH]cn1)NC(=O)[C@@H](N)CCCNC(=N)N)C(=O)N[C@@H](Cc1c[nH]cn1)C(=O)N[C@@H](Cc1c[nH]c2ccccc12)C(=O)N[C@@H](CCCNC(=N)N)C(=O)N[C@@H](CCC(=O)O)C(=O)N[C@@H](Cc1c[nH]c2ccccc12)C(N)=O,A549,MTT,24 h,,71
C#CC[C@@H]1NC(=O)[C@@H](CCCNC(=N)N)NC(=O)[C@H]([C@@H](C)O)NC(=O)[C@@H](CCCN)NC(=O)[C@H](Cc2ccccc2)NC(=O)[C@@H](Cc2ccccc2)NC1=O,A549,ATP luminescence,,,> 100
